Results reported in ChEMBL document CHEMBL3044526, “Synthesis, fungicidal activity, and QSAR of pyridazinonethiadiazoles” (2002).

Test system: Puccinia recondita
Test: Antifungal activity against Puccinia recondita wheat leaves treated as foliar spray after 10 days relative to triadimefon
Format: functional
How it was run: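 Susceptible wheat cv. Ming-Xian 169 (10 germinating seeds per pot) was grown in a greenhouse at 15-20 °C and inoculated with P. recondita, then held 24 h in a moist chamber. Once the leaves were dry, each pot got a 10 mL spray of compound solution. Percent disease control versus untreated pots was scored 10 days later, in triplicate. Triadimefon (100 ppm) was run alongside. D = lg[a/(100−a)] − lg Mw.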

## Cc1cc(=O)c(-c2nnc(Nc3cccc(C(F)(F)F)c3)s2)nn1-c1ccccc1Cl
  inhibition (INH): 70%

## Cc1cc(=O)c(-c2nnc(Nc3ccccc3F)s2)nn1-c1ccccc1Cl
  inhibition (INH): 10%

## Cc1cc(=O)c(-c2nnc(Nc3ccccc3)s2)nn1-c1ccccc1Cl
  inhibition (INH): 10%

## Cc1cc(=O)c(-c2nnc(Nc3ccccc3F)s2)nn1-c1ccccc1
  inhibition (INH): 50%

## Cc1cc(=O)c(-c2nnc(Nc3cccc(C(F)(F)F)c3)s2)nn1-c1ccccc1
  inhibition (INH): 60%

## Cc1cc(=O)c(-c2nnc(Nc3cccc(C(F)(F)F)c3)s2)nn1-c1c(Cl)cccc1Cl
  inhibition (INH): 50%

## Cc1cc(=O)c(-c2nnc(Nc3ccccc3F)s2)nn1-c1c(Cl)cccc1Cl
  inhibition (INH): 30%

## Cc1cc(=O)c(-c2nnc(Nc3cccc(C(F)(F)F)c3)s2)nn1-c1ccc(Cl)cc1
  inhibition (INH): 60%

## Cc1cc(=O)c(-c2nnc(Nc3ccccc3F)s2)nn1-c1ccc(Cl)cc1
  inhibition (INH): 50%

## Cc1cc(=O)c(-c2nnc(Nc3ccccc3F)s2)nn1-c1cc(Cl)c(Cl)cc1Cl
  inhibition (INH): 60%

## Cc1cc(=O)c(-c2nnc(Nc3cccc(C(F)(F)F)c3)s2)nn1-c1cc(Cl)c(Cl)cc1Cl
  inhibition (INH): 70%

## Cc1ccc(-n2nc(-c3nnc(Nc4cccc(C(F)(F)F)c4)s3)c(=O)cc2C)c(C)c1
  inhibition (INH): 90%

## Cc1ccc(-n2nc(-c3nnc(Nc4ccccc4F)s3)c(=O)cc2C)c(C)c1
  inhibition (INH): 90%

## Cc1cc(=O)c(-c2nnc(Nc3ccccc3F)s2)nn1-c1ccc(Cl)cc1Cl
  inhibition (INH): 80%

## Cc1cc(=O)c(-c2nnc(Nc3cccc(C(F)(F)F)c3)s2)nn1-c1ccc(Cl)cc1Cl
  inhibition (INH): 90%

## Cc1cc(=O)c(-c2nnc(Nc3ccccc3)s2)nn1-c1ccc(Cl)cc1Cl
  inhibition (INH): 20%
